These results are taken from PMC8751737 (International journal of pharmaceutics, 2021).

The subject of one data set is MCF-7 3D tumor spheroids. Nature of the data set: Antiproliferative activity in multicellular 3D tumor spheroid. It counts as cell-based, human. The note with it: read-out: 3D tumor spheroid IC50 (72 Hours) MCF-7, hanging drop spheroids, CellTiter-Glo 3D, mean ± SD, n=3. The gist of the method: (§1)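 Hanging-drop spheroids seeded at 500 cells/μL in 40 μL of medium and formed over 24 h at 37 °C, 5% CO2, humidified. Spheroids moved to round-bottom 96-well plates in serum-free medium and treated with test compound at 0.01–100 μM for 72 h at 37 °C. Viability read by CellTiter-Glo 3D luminescence, and IC50 derived from the dose-response.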

Data set [1] relates to BT474. Put plainly: Antiproliferative activity, CellTiter-Glo assay. It counts as cell-based, human. The note with it: read-out: IC50 (72 Hours) BT474, 72 h incubation, triplicate. The gist of the method:
(§2)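 Cells were plated in 96-well plates and held 24 h at 37 °C in 5% CO2. Media with 10% FBS, 1% penicillin-streptomycin and 1% insulin were RPMI-1640 for BT474, EMEM for Calu-3 and Fibroblast Basal Medium for HLFs. Test compound or liposome was added at 0.001–100 μM for 72 h. Cells were PBS-washed before CellTiter-Glo luminescence. Triplicate runs; IC50 from dose-response plot.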

The test system of data set [2] is Calu-3. Put plainly: Apoptosis study. The class given is cell-based, human. The note with it: Calu-3, 3 μM, 12 h, annexin V-FITC/PI, n=3. The gist of the method: (§3)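 Cells were seeded at 2×10⁵ cells/mL in flasks and cultured 24 h. At 70% confluence they were exposed to 3 μM test compound in serum-free medium for 12 h. Cells were then trypsinized, washed in ice-cold PBS and resuspended in binding buffer at 2.5×10⁶ cells/mL. Staining with annexin V-FITC plus propidium iodide ran 15 min before flow cytometry.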

For data set [3], the system named is Calu-3 3D tumor spheroids. Put plainly: Antiproliferative activity in multicellular 3D tumor spheroid. The class given is cell-based, human. The note with it: read-out: 3D tumor spheroid IC50 (72 Hours) Calu-3, hanging drop spheroids, CellTiter-Glo 3D, mean ± SD, n=3. The gist of the method:
as §1

Data set [4] deals with non-cancerous lung fibroblast cells (HLFs). Nature of the data set: Antiproliferative activity, CellTiter-Glo assay. The class given is cell-based, human. The note with it: read-out: IC50 (72 Hours) HLFs, 72 h incubation, triplicate. The gist of the method:
as §2

The test system of data set [5] is Calu-3 bearing nude mice. Nature of the data set: Toxicity study. It counts as in vivo, BALB/c nude mice. The gist of the method:
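Same Calu-3 xenograft nude mice and intravenous dosing every four days, with a PBS control group. Body weight was recorded every four days during the efficacy study. At termination (38 days), heart, liver, spleen, kidney and lung tumor were formalin-fixed and paraffin-embedded. Sections of 5 μm were H&E-stained and examined microscopically by a toxicologist.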

Another data set concerns MCF-7 spheroids. Put plainly: In vitro tumor growth inhibition in 3D tumor spheroids. The class given is cell-based, human. The note with it: 3 μM, 5 days. The gist of the method: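 MCF-7 cells (40 μL at 125 cells/μL) grown as hanging-drop spheroids at 37 °C, 5% CO2, humidified, until about 100–200 μm, then moved to round-bottom 96-well plates (day zero). Treated with test compound at 3 μM, with untreated controls. Imaged for five consecutive days under a 4× objective, and volume calculated as 0.5 × length × width².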

The test system of data set [6] is Calu-3. Put plainly: Antiproliferative activity, CellTiter-Glo assay. The class given is cell-based, human. The note with it: read-out: IC50 (72 Hours) Calu-3, 72 h incubation, triplicate. The gist of the method:
as §2

Another data set relates to BT474 3D tumor spheroids. Nature of the data set: Antiproliferative activity in multicellular 3D tumor spheroid. The class given is cell-based, human. The note with it: read-out: 3D tumor spheroid IC50 (72 Hours) BT474, hanging drop spheroids, CellTiter-Glo 3D, mean ± SD, n=3. The gist of the method:
as §1

The subject of data set [7] is BT474. Nature of the data set: Apoptosis study. The note with it: BT474, 3 μM, 12 h, annexin V-FITC/PI, n=3. It counts as cell-based, human. The gist of the method: as §3
For data set [8], the system named is Calu-3 bearing nude mice. Nature of the data set: In vivo antitumor activity. Further details: species or system BALB/c nude mice. The note with it: intravenous, Dox-equivalent dose 6 mg kg−1 every four days, mean ± SD, n=5. The gist of the method:
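Male and female BALB/c nude mice (22–35 g) received 1×10⁷ Calu-3 cells in 100 μL culture medium subcutaneously in the right back. At 30–50 mm³ tumors, mice were randomized (n = 5/group). Dosing was intravenous every four days, with PBS as control. Tumor volume was measured every four days. Mice were killed at 38 days and tumors weighed.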

Regarding `COc1cccc2c1C(=O)c1c(O)c3c(c(O)c1C2=O)C[C@@](O)(C(=O)CO)C[C@@H]3O[C@H]1C[C@H](N)[C@H](O)[C@H](C)O1` [Free Dox, Doxorubicin], the 50% inhibitory concentration (IC50) in the data set with MCF-7 3D tumor spheroids was 548 ± 125 nM; in the data set on BT474 [1], 399 ± 79 nM; in data set [3], 745 ± 54 nM; in [4], 170 ± 82 nM; with Calu-3 [6] it was 158 ± 75 nM; in the data set on BT474 3D tumor spheroids it was 845 ± 58 nM. Besides, the “total percentage of apoptosis” value in the data set with Calu-3 [2] was determined as 16.83%; in the data set on BT474 [7], 35.49%. For the same compound, the body weight loss result with Calu-3 bearing nude mice [5] (Dox-equivalent 6 mg kg−1 every four days, 38 days after tumor implantation) is “significant weight loss”. For the same compound, the “histopathology of heart tissues” value with Calu-3 bearing nude mice [5] (H&E, at 38 days, compared to control group) is given as “some amount of vascular degeneration”. The “histopathology of liver and kidneys” value with Calu-3 bearing nude mice [5] (H&E, at 38 days, compared to control group (PBS)) is given as “no apparent inflammatory reaction, structural modification, or pathological abnormalities”. The histopathology of spleen result in the data set with Calu-3 bearing nude mice [5] (H&E, at 38 days, compared with control group) was “loss of lymphoid blue matter and deposition of red matter”. The “inhibition of spheroid growth” value with MCF-7 spheroids is given as “significant inhibition of spheroidal tumor growth”. The “mean tumor size at 38 days after implantation” value in the data set with Calu-3 bearing nude mice [8] came out at 68.26 ± 25.89 mm^3. Further, the “mean tumor weight at 38 days after implantation” value in the data set with Calu-3 bearing nude mice [8] stood at 162.8 ± 21.98 mg.
